To fix the notation:
B1: tRNA (parent)
chain: GUUCCGUUGGCGUAAUGGUAACGCGUCUCCCUCCUAAGGAGAAGACUGCGGGUUCGAGUCCCGUACGGAACG

Fewer inactive variants are shown than the library holds.

The variants in the series derive from B1. Nature of the series: yeast fitness relative to wild type (ratio to wild type); higher = fitter; tRNA-Arg(CCU), competitive growth, 37 C, YPD. The method in brief:
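Amplicons of the tRNA-Arg(CCU) gene were sequenced, 100-nucleotide paired-end, from the start population and from each end population of a pooled yeast competition. The competition, in six parallel replicates, lasted 24 hours in YPD at 37°C. Fitness relative to wild type was calculated from changes in genotype frequencies. Genotypes had to have ≥ 100 starting reads, and estimates < 0.5 were set to 0.5.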
On to GUUCCGUUGGCGUACUGGUAACGCGUCUCCCUCCUAAGGAGAAGCCUGCGGGUUCGAGUCCCGUACGGAACG [A15C A45C], for which the yeast fitness came to 0.587.

GCUCCGUUGGCGUAAUGGUAACGCGUCUCCCUCCAAAGGAGAAGACUGCGGGUUAGAGUCCCGUAAGGAACG [U2C U35A C55A C66A]: the yeast fitness amounted to 0.521.

With GUUUCGUCGGCGUACUGGUAACGCGUCUCCCUCCUAAGGAGAAGACUGCGGGUUCGAGUCCCCUACGGAACG [C4U U8C A15C G63C], the yeast fitness is no more than 0.5.

For the variant GUUCCGUUGGCGUAAUGGUAACGCGUCUCCCUCCUAAUGAGAAGACUGCGCGUUCGAGUCCCGUACGGAACG [G38U G51C], the yeast fitness is no more than 0.5.

On to GUUCCGUUGGCGUAAUGGUAACGCGUCCCCCUCCUAAGGAGAAGUCUGCGGGUUCGAGUCCCGUACGGAACG [U28C A45U], for which the yeast fitness turned out to be 0.985.

As for GUUCUGUUGGCGUGAUGGUAACGUGUCUCCCUCCUAAGGUGAAGACUGCGGGUUGGAGUCCCGUACGGAACG [C5U A14G C24U A40U C55G], the yeast fitness is no more than 0.5.

Regarding GUUCCGUGGGCAGAAUGGUAAGGGGUCUCCCUCCUGCGGAGAAGACUGCGGGUUCGUGUCCCGUACGCAACG [U8G G12A U13G C22G C24G A36G A37C A57U G68C], the yeast fitness was 0.589.

As for GUUCCGUUGCCGUAAGGGUAACGCGUCUCCAGCCUAAGGAGAAGACUGCGGGUUCGUGUCCCGUACGGAACG [G10C U16G C31A U32G A57U], the yeast fitness was no more than 0.5.

Consider GUUCCGUUGGCGUAAUCGUAACGCGUCUCCCUCCUAAGGAGGAGACUGCGGGUUCGAGUCCCGUACGGAGCG [G17C A42G A70G], for which the yeast fitness is no more than 0.5.

As to GUUACGUUGGCGUAAUGGUAACGCGUCUCCCUCCUAAGGGGAAGACUGCGGGUUCGAGUCCCGUGCGGAACG [C4A A40G A65G], the yeast fitness came out at 0.533.

With GUCCCGUUGGCGUAAUGGUAACGCGUCUCCCCCCUAAGGAGAAGACUGCGGGUUCGAGUCCCGUUCGAAACG [U3C U32C A65U G68A], the yeast fitness was no more than 0.5.

For GUUCCGUUGGCGUAAGGGUUACGCGUCUCCCUCCUAAGGAGAAGACUGCGGGUUCGAGUCCCGUACGGAACG [U16G A20U], the yeast fitness stood at 0.642.

GUUCCGUUGGCGUAAUGGUAACGCGUCUCCCUCCUAAGGAGAAGAUUGCGGGUUCGAGUACCGUACGGUACG [C46U C60A A69U]: the yeast fitness worked out at 0.57.

On to GUUCCGUUGGCGUAGUGGUAACGCGUCUCCCUCCUAAGGAGAAAACUGCGGGUUCGAAUCCCGUACGGAACG [A15G G44A G58A], for which the yeast fitness came to 0.992.

For the variant GUUCCGUUGGCGUUAUGGUAACGCGUCUCCCUCCCAAGGAGAAGACUGCGGGUUAGAGUACCGUACGGAACG [A14U U35C C55A C60A], the yeast fitness is no more than 0.5.

Turning to GUUCCGUUGGCGUAAUGAUUACGCGUCUCCCUCCUAAGGAGGAGACUGCGGGUUCGAGUCCCGUACGGAACG [G18A A20U A42G], the yeast fitness was no more than 0.5.

For GUUCCGUUGGCGUCAUGGUAACGCGUCUCGCUCCUAAGGAGAAGACUGCGGGUUCGAGUCCCGUACGGAACG [A14C C30G], the yeast fitness came out at 0.508.

As for GUUCCGUUGGCGUAAUGAUUACGCGUCUCCCUCCUAAGGAGAAGACUGCGGGUUCGAGUCCAGUACGGACCG [G18A A20U C62A A70C], the yeast fitness stood at 0.552.

Regarding GUUCCGUUGGGGUUAUGGUAACGAGUCUCCCUCCUAAGGAGAAGACUGCGGGUUCGAGUCACGUACGGAACG [C11G A14U C24A C61A], the yeast fitness is no more than 0.5.

For the variant GUACCGUUGGCGUAAUGGUCGCGCGUCUCCCUCCUAAGGAGAAGACUGCGGGUUCGAGUCCCGUACGGAACG [U3A A20C A21G], the yeast fitness was 0.679.

Regarding GUUCCGUUGACGUAAUGGUAAGGCGUCUCCCUCCUAGAGAGAAGACUGCGGGUUCGAGUCCCGUACGGAACG [G10A C22G A37G G38A], the yeast fitness is no more than 0.5.

In the case of GUUCCGUUGGCAUAAUGGUAACGCGUCUCCCUCCUAAGGAGAAGGCUGCGGGUUCGAGUCCUGUACGGAACG [G12A A45G C62U], the yeast fitness was found to be 0.531.

Consider GUUCCGUUGGCGUAAUGGUAACGGGUCUCCGUCCUGAGGAGAAGACUGCGGGUUCGAGUCCCGUUCGGAACG [C24G C31G A36G A65U], for which the yeast fitness was no more than 0.5.

As for GUUUCGUUGGCGUAAUGGUAACGCGUCUCCCUCCUAAGGAGAAGACAGCGCGUUCGAGUCCCGUACGGAUCG [C4U U47A G51C A70U], the yeast fitness is no more than 0.5.

Consider GUUCCGUUCGCGAAAUGGUAACGCAUCUCCCUCCUAAGGCGAAGACUGCGGGUUCGAGUCCCGUACCGAACG [G9C U13A G25A A40C G67C], for which the yeast fitness is no more than 0.5.

Regarding GUUCGGUUGGCGUUAUGGUCACGCGUCUCCCUCCUAAGGAGAAGGCUGCGGGUUCGAGUCCCGUACGGAACG [C5G A14U A20C A45G], the yeast fitness is no more than 0.5.

Turning to GUCCCGUUGGCGUAAUGGUAACGCGUCUCCCUCCUAAGGAGAAGACUGCGGAUUCGAGUCCCGUACGAAACG [U3C G52A G68A], the yeast fitness was no more than 0.5.

Turning to GUUCCGUUGGCGUAAUGGUAACGCGUCUCACUCGUAAGGAGAAGACUGCAGGUUCGAGUCCUGUAAGGAACG [C30A C34G G50A C62U C66A], the yeast fitness was no more than 0.5.

GUUCCGUUGGCGUAAUGGUAAAGCGUCUCCCUCCUAAGGAGAAGACUGCGCGUUCGAGUCCCGUACGCAACG [C22A G51C G68C]: the yeast fitness is no more than 0.5.

GUCCCGUUGGCGUAAUGGUAACGCGUCUCUCUCCUAAGGAGGAGACUGCGGGUUCGACUCCCGUACGGAACG [U3C C30U A42G G58C]: the yeast fitness is no more than 0.5.

As for GUUCCGUUGGCGUAAUGGUAACGUGUCUCCCUCCUAAGGAGAAGACUGCGCGUUCGAGUCCCGUACGGAACG [C24U G51C], the yeast fitness was 0.624.

Regarding GUUCCGUUGGCGUAAUGGUAACGUGUUUCCCUCCUAAGGAGAAGACUGCGGGGUCGAGUACCGUACGGAGCG [C24U C27U U53G C60A A70G], the yeast fitness was no more than 0.5.

For GUUCCGUUGGCGUAAUGGUCACGGGUAUCCCUCCUAAGGAGAAAACUGCGGGUUCGAGUCCCGUACGGAACG [A20C C24G C27A G44A], the yeast fitness is no more than 0.5.

Take GUUCCGAUGGCGUAAUGGUAACGCGUCGCACUCCUAAGGAGAAGACUGCGGAUUCGAGUCCCGUACGGAACG [U7A U28G C30A G52A]: the yeast fitness stood at 0.595.

GUUCCGUUGGCGCAAUGGUAACGCGUCUCCUUCCUAAGGAGAAGACUGCGGGUUCGGGUCCCGAAAGGCACG [U13C C31U A57G U64A C66A A69C]: the yeast fitness was no more than 0.5.

GUUACGUUGGCGUGAUGGUAACGCGUCUCCCUCCUCAGGAGAAGACUGCGGGUUCGAGACCCGUACGGAACG [C4A A14G A36C U59A]: the yeast fitness was determined as 0.686.

Consider GUUCCGUUGGCGUAAUGGUAACGCGUCUCCCUCGUAAGGAGAAGACUGCGGGUUGGAGCUCCGUACUGACCG [C34G C55G U59C C60U G67U A70C], for which the yeast fitness is no more than 0.5.

On to GUUCCGUUGGCGUAAUGGUAACGCGUCUCCCUCCUAAGGAGAUGACUGCGGGUUCAAGUCCCGUACGGAUCG [A43U G56A A70U], for which the yeast fitness worked out at 0.948.

The record behind these values is the RNAGym collection of RNA variant scans (doi:10.1126/science.aae0568).
